Where a SMILES comes first, the peptide text is derived from it. [ ]: non-standard residue; d: D form. ξ: configuration not given here. ξDip = NC(C(=O)O)C(c1ccccc1)c1ccccc1
How the values were obtained:
Toledo = experiment: Cytotoxicity against human Toledo cells assessed as inhibition of cell proliferation incubated for 4 hrs by MTS assay; assay type: functional, cell-based
In short: (§1)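 Cells grown in RPMI-1640 with 2 mM L-glutamine and 10% FBS, plated, then held 24 h at 37 °C. Adherent lines washed once in FBS-free medium. Cells exposed 4 h at 37 °C, 5% CO2 in FBS-free medium to 10 concentrations (1/4 steps, 400 μM top). 1% Triton X-100 served as positive control. MTS/PMS added for 2 h, then OD 490 nm read. IC50 from semilog curves; three independent experiments, quadruplicate wells.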

SK-N-AS = experiment: Cytotoxicity against human SK-N-AS cells assessed as inhibition of cell proliferation incubated for 4 hrs by MTS assay; assay type: functional, cell-based; in short: as §1
MDA-MB-231 = experiment: Cytotoxicity against human MDA-MB-231 cells assessed as inhibition of cell proliferation incubated for 4 hrs by MTS assay; assay type: functional, cell-based; conditions: MDA-MB-231, 4 h; in short: as §1
Raji = experiment: Cytotoxicity against human Raji cells assessed as inhibition of cell proliferation incubated for 4 hrs by MTS assay; assay type: functional, cell-based; in short: as §1
HCT-15 = experiment: Cytotoxicity against human HCT-15 cells assessed as inhibition of cell proliferation incubated for 4 hrs by MTS assay; assay type: functional, cell-based; conditions: HCT-15, 4 h; in short: as §1
SK-OV-3 = experiment: Cytotoxicity against human SK-OV-3 cells assessed as inhibition of cell proliferation incubated for 4 hrs by MTS assay; assay type: functional, cell-based; conditions: SK-OV-3, 4 h; in short: as §1
Malme-3M = experiment: Cytotoxicity against human Malme-3M cells assessed as inhibition of cell proliferation incubated for 4 hrs by MTS assay; assay type: functional, cell-based; in short: as §1
[1] = Cytotoxicity against human Hs 445 cells assessed as inhibition of cell proliferation incubated for 4 hrs by MTS assay; assay type: functional, cell-based; conditions: Hs 445, 4 h; in short: as §1
SK-MEL-2 = experiment: Cytotoxicity against human SK-MEL-2 cells assessed as inhibition of cell proliferation incubated for 4 hrs by MTS assay; assay type: functional, cell-based; conditions: SK-MEL-2, 4 h; in short: as §1
HepG2 = experiment: Cytotoxicity against human HepG2 cells assessed as inhibition of cell proliferation incubated for 4 hrs by MTS assay; assay type: functional, cell-based; conditions: HepG2, 4 h; in short: as §1
Daudi = experiment: Cytotoxicity against human Daudi cells assessed as inhibition of cell proliferation incubated for 4 hrs by MTS assay; assay type: functional, cell-based; in short: as §1
RPMI-8226 = experiment: Cytotoxicity against human RPMI-8226 cells assessed as inhibition of cell proliferation incubated for 4 hrs by MTS assay; assay type: functional, cell-based; conditions: RPMI-8226, 4 h; in short: as §1
PANC-1 = experiment: Cytotoxicity against human PANC-1 cells assessed as inhibition of cell proliferation incubated for 4 hrs by MTS assay; assay type: functional, cell-based; conditions: PANC-1, 4 h; in short: as §1
[2] = Cytotoxicity against human MRC5 cells assessed as inhibition of cell proliferation incubated for 4 hrs by MTT assay; assay type: toxicity, cell-based
In short: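 MRC-5 human embryonic lung fibroblasts cultured in MEM with 2 mM L-glutamine and 10% FBS, without antibiotics, at 37 °C in humidified 5% CO2. Cultures were tested for mycoplasma. IC50 from three or more independent measurements, given as mean ± SD.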

HL60/ADR = experiment: Cytotoxicity against human HL60/ADR cells assessed as inhibition of cell proliferation incubated for 4 hrs by MTS assay; assay type: functional, cell-based; in short: as §1
MCF7 [3] = experiment: Cytotoxicity against human MCF7 cells assessed as inhibition of cell proliferation incubated for 4 hrs by MTS assay; assay type: functional, cell-based; conditions: MCF7, 4 h; in short: as §1
CCRF-CEM = experiment: Cytotoxicity against human CCRF-CEM cells assessed as inhibition of cell proliferation incubated for 4 hrs by MTS assay; assay type: functional, cell-based; in short: as §1
[4] = Cytotoxicity against human MRC5 cells assessed as inhibition of cell proliferation incubated for 4 hrs by MTS assay; assay type: toxicity, cell-based; in short: as §1
IGROV-1 = experiment: Cytotoxicity against human IGROV-1 cells assessed as inhibition of cell proliferation incubated for 4 hrs by MTS assay; assay type: functional, cell-based; conditions: IGROV-1, 4 h; in short: as §1
[5] = Cytotoxicity against human HUVEC-C cells assessed as inhibition of cell proliferation incubated for 4 hrs by MTS assay; assay type: toxicity, cell-based; in short: as §1
HL-60 = experiment: Cytotoxicity against human HL-60 cells assessed as inhibition of cell proliferation incubated for 4 hrs by MTS assay; assay type: functional, cell-based; conditions: HL-60, 4 h; in short: as §1
[6] = Cytotoxicity against human MINO cells assessed as inhibition of cell proliferation incubated for 4 hrs by MTS assay; assay type: functional, cell-based; in short: as §1
OVCAR-3 = experiment: Cytotoxicity against human OVCAR-3 cells assessed as inhibition of cell proliferation incubated for 4 hrs by MTS assay; assay type: functional, cell-based; conditions: OVCAR-3, 4 h; in short: as §1
DU-145 = experiment: Cytotoxicity against human DU-145 cells assessed as inhibition of cell proliferation incubated for 4 hrs by MTS assay; assay type: functional, cell-based; conditions: DU-145, 4 h; in short: as §1
MDA-MB-435S = experiment: Cytotoxicity against human MDA-MB-435S cells assessed as inhibition of cell proliferation incubated for 4 hrs by MTS assay; assay type: functional, cell-based; in short: as §1
Calu-6 = experiment: Cytotoxicity against human Calu-6 cells assessed as inhibition of cell proliferation incubated for 4 hrs by MTS assay; assay type: functional, cell-based; conditions: Calu-6, 4 h; in short: as §1
COLO 205 = experiment: Cytotoxicity against human COLO 205 cells assessed as inhibition of cell proliferation incubated for 4 hrs by MTS assay; assay type: functional, cell-based; conditions: COLO 205, 4 h; in short: as §1
U-937 = experiment: Cytotoxicity against human U-937 cells assessed as inhibition of cell proliferation incubated for 4 hrs by MTS assay; assay type: functional, cell-based; conditions: U-937, 4 h; in short: as §1
BXPC-3 = experiment: Cytotoxicity against human BXPC-3 cells assessed as inhibition of cell proliferation incubated for 4 hrs by MTS assay; assay type: functional, cell-based; conditions: BXPC-3, 4 h; in short: as §1
MCF7 [7] = experiment: Cytotoxicity against human MCF7 cells transfected with MDR1 assessed as inhibition of cell proliferation incubated for 4 hrs by MTS assay; assay type: functional, cell-based; conditions: MCF7, 4 h; in short: as §1
[8] = Cytotoxicity against human U-87 MG cells assessed as inhibition of cell proliferation incubated for 4 hrs by MTS assay; assay type: functional, cell-based, U-87MG ATCC; in short: as §1
SK-HEP1 = experiment: Cytotoxicity against human SK-HEP1 cells assessed as inhibition of cell proliferation incubated for 4 hrs by MTS assay; assay type: functional, cell-based; conditions: SK-HEP1, 4 h; in short: as §1
KARPAS-299 = experiment: Cytotoxicity against human KARPAS-299 cells assessed as inhibition of cell proliferation incubated for 4 hrs by MTS assay; assay type: functional, cell-based; conditions: KARPAS-299, 4 h; in short: as §1
HCT-116 = experiment: Cytotoxicity against human HCT-116 cells assessed as inhibition of cell proliferation incubated for 4 hrs by MTS assay; assay type: functional, cell-based; conditions: HCT-116, 4 h; in short: as §1
T47D = experiment: Cytotoxicity against human T47D cells assessed as inhibition of cell proliferation incubated for 4 hrs by MTS assay; assay type: functional, cell-based; in short: as §1
A20 = experiment: Cytotoxicity against mouse A20 lymphoma cells assessed as inhibition of cell proliferation incubated for 4 hrs by MTT assay; assay type: functional, cell-based; conditions: A20, 4 h
In short: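 Murine A20 cells cultured in RPMI-1640 with 2 mM L-glutamine, 1.5 g/L sodium bicarbonate, 4.5 g/L glucose, 10 mM HEPES, 1.0 mM sodium pyruvate, 0.05 mM 2-mercaptoethanol and 10% FBS, without antibiotics, at 37 °C, 5% CO2. IC50 from three or more independent measurements, given as mean ± SD.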

SU-DHL-1 = experiment: Cytotoxicity against human SU-DHL-1 cells assessed as inhibition of cell proliferation incubated for 4 hrs by MTS assay; assay type: functional, cell-based; conditions: SU-DHL-1, 4 h; in short: as §1
A549 = experiment: Cytotoxicity against human A549 cells assessed as inhibition of cell proliferation incubated for 4 hrs by MTS assay; assay type: functional, cell-based; conditions: A549, 4 h; in short: as §1

| Compound | IC50 (Toledo) [nM] | IC50 (SK-N-AS) [µM] | IC50 (MDA-MB-231) [µM] | IC50 (Raji) [µM] | IC50 (HCT-15) [µM] | IC50 (SK-OV-3) [µM] | IC50 (Malme-3M) [µM] | IC50 [1] [nM] | IC50 (SK-MEL-2) [µM] | IC50 (HepG2) [µM] | IC50 (Daudi) [µM] | IC50 (RPMI-8226) [nM] | IC50 (PANC-1) [µM] | IC50 at 4 h [2] [µM] | IC50 (HL60/ADR) [µM] | IC50 (MCF7 [3]) [µM] | IC50 (CCRF-CEM) [µM] | IC50 at 4 h [4] [µM] | IC50 (IGROV-1) [µM] | IC50 at 4 h [5] [µM] | also measured |
| --- | --- | --- | --- | --- | --- | --- | --- | --- | --- | --- | --- | --- | --- | --- | --- | --- | --- | --- | --- | --- | --- |
| N=C(N)NCCC[C@H](NC(=O)[C@H](Cc1c[nH]c2ccccc12)NC(=O)[C@H](Cc1c[nH]c2ccccc12)NC(=O)[C@H](CCCNC(=N)N)NC(=O)[C@H](CCCNC(=N)N)NC(=O)C(NC(=O)[C@H](Cc1c[nH]c2ccccc12)NC(=O)[C@H](CCCNC(=N)N)NC(=O)[C@@H](N)CCCNC(=N)N)C(c1ccccc1)c1ccccc1)C(N)=O (stereo partly specified) (H-RRW[ξDip]RRWWR-NH2) | 3000 | 6.9 | 7.6 | 11.3 | 7.5 | 7.4 | 10.4 | 2200 | 10.6 | 16.6 | 4.7 | 4100 | 12.5 | 76 | 6 | 5.5 | 5.6 | 14.6 | 11.1 | 19.4 | IC50 (HL-60): 6.7 µM; IC50 [6]: 5.2 µM; IC50 (OVCAR-3): 8.4 µM; IC50 (DU-145): 6.8 µM; IC50 (MDA-MB-435S): 8 µM; IC50 (Calu-6): 5.8 µM; IC50 (COLO 205): 6.7 µM; IC50 (U-937): 2600 nM; IC50 (BXPC-3): 6.2 µM; IC50 (MCF7 [7]): 6.6 µM; IC50 [8]: 13.1 µM; IC50 (SK-HEP1): 6.3 µM; IC50 (KARPAS-299): 8.2 µM; IC50 (HCT-116): 4.8 µM; IC50 (T47D): 3500 nM; IC50 (A20): 6.7 µM; IC50 (SU-DHL-1): 5 µM; IC50 (A549): 7.3 µM |
| NCCCC[C@H](NC(=O)C(NC(=O)[C@H](Cc1c[nH]c2ccccc12)NC(=O)[C@H](CCCCN)NC(=O)[C@H](CCCCN)NC(=O)[C@H](Cc1c[nH]c2ccccc12)NC(=O)[C@H](Cc1c[nH]c2ccccc12)NC(=O)[C@H](CCCCN)NC(=O)[C@@H](N)CCCCN)C(c1ccccc1)c1ccccc1)C(N)=O (stereo partly specified) (H-KKWWKKW[ξDip]K-NH2) | 2300 | 2.5 | 3.6 | 4.9 | 3.8 | 7.2 | 3.3 | 1700 | 5.2 | 6.7 | 4 | 1900 | 3.8 | 34.3 | 3 | 2.2 | 2.6 | 9.2 | 6.4 | 16.3 | IC50 (HL-60): 2.1 µM; IC50 [6]: 3.7 µM; IC50 (OVCAR-3): 5.2 µM; IC50 (DU-145): 3.9 µM; IC50 (MDA-MB-435S): 3.1 µM; IC50 (Calu-6): 2.1 µM; IC50 (COLO 205): 2.6 µM; IC50 (U-937): 1200 nM; IC50 (BXPC-3): 3.7 µM; IC50 (MCF7 [7]): 2.5 µM; IC50 [8]: 6.6 µM; IC50 (SK-HEP1): 5.1 µM; IC50 (KARPAS-299): 4.8 µM; IC50 (HCT-116): 3.4 µM; IC50 (T47D): 1200 nM; IC50 (A20): 8.3 µM; IC50 (SU-DHL-1): 2.3 µM; IC50 (A549): 2.8 µM |
